Measured values reported in ChEMBL document CHEMBL5154715, “Phenolic Lipids Derived from Cashew Nut Shell Liquid to Treat Metabolic Diseases” (J Med Chem, 2022).
Calls of active or inactive are those of the source. The calls are words filed in the database; no cut-off is given here.

Key:
[1] = Tmax in C57BL/6 mouse at 40 mg/kg, ip […] by LC-MS/MS analysis; type: ADME, organism-based; details: in vivo
[2] = biological target: T1, Peroxisome proliferator-activated receptor alpha (Mus musculus) (UniProt P23204); assay: Agonist activity at human PPARalpha in mouse hepatocytes assessed as induction of cd36 mRNA expression at 50 uM incubated for 16 hrs by quantitative real-time PCR analysis; type: cell-based; details: Hepatocyte, filed as agonist
T1 sequence (whole entry): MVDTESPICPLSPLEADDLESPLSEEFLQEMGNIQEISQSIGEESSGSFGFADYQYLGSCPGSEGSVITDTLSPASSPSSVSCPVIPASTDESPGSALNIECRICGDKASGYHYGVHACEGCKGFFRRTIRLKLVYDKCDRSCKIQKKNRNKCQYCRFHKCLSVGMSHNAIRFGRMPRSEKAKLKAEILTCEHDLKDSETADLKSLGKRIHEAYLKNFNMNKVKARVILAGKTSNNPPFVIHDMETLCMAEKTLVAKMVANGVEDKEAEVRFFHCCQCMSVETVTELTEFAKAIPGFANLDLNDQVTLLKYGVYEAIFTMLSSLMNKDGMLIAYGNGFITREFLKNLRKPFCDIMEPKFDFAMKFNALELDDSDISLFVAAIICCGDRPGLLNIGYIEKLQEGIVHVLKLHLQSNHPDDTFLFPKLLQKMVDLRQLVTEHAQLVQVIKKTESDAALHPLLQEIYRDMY
How it was run: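 Collagenase-perfused mouse primary hepatocytes from WT mice, plated 2 h in attachment medium, overnight in M199 with 5% charcoal-stripped FBS and 1 nM insulin. Treated next day in serum-free M199 with 50 μM compound for 16 h. RNA qPCR (SYBR Green), comparative Ct method.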

Danio rerio = assay: In vivo agonist activity at human GFP-tagged PPARalpha in transgenic zebrafish assessed as increase in GFP expression in brain at 1.5 uM measured after 14 hrs by microscopy

Row | SMILES | Tmax [1] [min] | Activity [2] | Activity (Danio rerio)
1 | CCCCCCCCCCCCCCCc1cccc(OC(C)(C)C(=O)O)c1 | 30 | Active | –
2 | CCCCCCCCCCCCCCCc1cccc(OC(C)=O)c1C(=O)O | – | – | Active
